Values after ≈ are worked out from the molar mass of the structure shown.
Tests used:
[1] = biological target: 3',5'-cyclic-AMP phosphodiesterase 4D (Homo sapiens, UniProt Q08499); assay: Inhibition of human PDE4D-mediated [3H]CAMP hydrolysis after 30 to 60 mins by scintillation proximity assay
Procedure, shortened: (§1)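 Enzyme was diluted in 10 mM Tris-HCl pH 7.5 with 1 mM EDTA to give 10–30% substrate hydrolysis. Substrate was [3H]-cAMP (0.1 μCi) with 1 μM cAMP. Inhibitors were tested at 10 concentrations with 1% DMSO, 30−60 min at room temperature, stopped with PDE SPA beads and counted. IC50 came from curves. Mean of ≥2 experiments in duplicate, SEM where n ≥ 3.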

Phosphodiesterase 4 = Phosphodiesterase 4 (Homo sapiens, UniProt P27815+Q08499+Q07343+Q08493); assay: Inhibition of PDE4 in human PBMC assessed as inhibition of LPS-induced TNFalpha production incubated for 10 mins prior to LPS-challenge measured after 20 hrs by sandwich ELISA
Procedure, shortened: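 Human PBMC were isolated from normal donors by Ficoll−Hypaque and grown at 1 × 10⁶ cells/mL in RPMI1640 with 10% FCS. Compound was preincubated 10 min, then LPS added (10 ng/mL, stock added). Cells were incubated 20 h at 37 °C in 5% CO₂. Supernatant TNF-α was measured by sandwich ELISA at OD405 (sensitivity ~10 pg/mL). IC50 came from inhibition curves.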

[2] = Thermodynamic aqueous solubility of the compound at pH 6.8; format: physicochemical; conditions: buffer; for solubility thermodynamic: read-out: Therm_solubility
[3] = biological target: 3',5'-cyclic-AMP phosphodiesterase 4A (Homo sapiens, UniProt P27815); assay: Inhibition of human PDE4A-mediated [3H]CAMP hydrolysis after 30 to 60 mins by scintillation proximity assay; procedure, shortened: as §1
[4] = biological target: 3',5'-cyclic-AMP phosphodiesterase 4B (Homo sapiens, UniProt Q07343); assay: Inhibition of human PDE4B-mediated [3H]CAMP hydrolysis after 30 to 60 mins by scintillation proximity assay; procedure, shortened: as §1
[5] = Oral bioavailability in rat at 4.2 umol/kg; format: ADME, organism-based; conditions: in vivo, 4.2 umol/kg
Procedure, shortened: (§2)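 Rat PK after iv and po dosing, some compounds given as the potassium or sodium salt. Vehicle was PBS or 25/75 PEG200/PBS. Dose matched formulation strength: iv 1.05, 2.1 or 4.2 μmol/kg; po 2.1 or 4.2 μmol/kg. For some compounds iv and po used the same dose (2.1 or 4.2 μmol/kg).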

[6] = Clearance in iv dosed rat; format: ADME, organism-based; conditions: in vivo; procedure, shortened: as §2
[7] = Volume of distribution at steady state in iv dosed rat; format: ADME, organism-based; conditions: in vivo, read-out: Vdss; procedure, shortened: as §2
[8] = AUC total in po dosed rat; format: ADME, organism-based; conditions: plasma; procedure, shortened: as §2
[9] = Oral bioavailability in rat; format: ADME, organism-based; conditions: in vivo; procedure, shortened: as §2
[10] = Tmax in po dosed rat; format: ADME, organism-based; conditions: in vivo; procedure, shortened: as §2
Rattus norvegicus [11] = assay: Half life in po dosed rat; format: ADME, organism-based; conditions: in vivo; procedure, shortened: as §2
[12] = Cmax in po dosed rat; format: ADME, organism-based; design: route oral; conditions: in vivo; procedure, shortened: as §2
[13] = Thermodynamic solubility of the compound at pH 1; format: physicochemical; conditions: buffer
[14] = Cmax in ferret at 3.42 umol/kg, ig; format: ADME, organism-based, Mustela putorius furo; design: dose 3.42 umol/kg, route intragastric; conditions: in vivo, po
Procedure, shortened: (§3)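 Ferret PK after intragastric dosing as a solution in PEG200/saline (50/50, v/v) at 3.42 μmol/kg, with one compound at 2.98 μmol/kg. Plasma levels were measured. Detection limits were 0.5 μM for roflumilast and <0.02 μM for its N-oxide metabolite.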

Mus musculus = assay: Antiinflammatory activity in po dosed BALB/c mouse assessed as inhibition of LPS-induced neutrophil influx into BALF administered 1 hr prior to LPS-challenge measured after 3 hrs; format: functional
Procedure, shortened: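 Mice were given vehicle (PEG200:saline 1:1) or compound orally at 1−30 mg/kg, 1 h before LPS challenge. The control group got vehicle with PBS challenge. Animals were killed 3 h after challenge. Pooled from two experiments, 6−15 mice per group. Mann−Whitney test versus vehicle/LPS animals.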

[15] = Tmax in ferret at 3.42 umol/kg, ig; format: ADME, organism-based, Mustela putorius furo; conditions: in vivo, po; procedure, shortened: as §3
Mustela putorius furo = assay: Toxicity in ferret assessed as emesis at 0.075 to 4.8 mg/kg, po after 4 hrs; format: organism-based; design: dose 0.075-4.8 mg/kg, route oral; conditions: in vivo
Rattus norvegicus [16] = assay: Antiinflammatory activity in po dosed ovalbumin-sensitized Brown Norway rat assessed as inhibition of ovalbumin-induced eosinophil influx into BALF administered 2 hrs prior to ovalbumin-challenge measured after 24 hrs; format: functional
Procedure, shortened: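 Brown Norway rats were actively sensitized and dosed orally at 0.3, 1 or 3 mg/kg, or with vehicle PEG200:saline 1:1, 2 h before inhaled ovalbumin challenge. Saline-challenged rats served as controls. Eosinophils were counted in BAL fluid 24 h after challenge. Mean ± SEM, 5−10 animals per group. ED50 was estimated.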

[17] = AUC total in ferret at 3.42 umol/kg, ig; format: ADME, organism-based, Mustela putorius furo; conditions: plasma, po; procedure, shortened: as §3
[18] = Half life in ferret at 3.42 umol/kg, ig; format: ADME, organism-based, Mustela putorius furo; conditions: in vivo, po; procedure, shortened: as §3
[19] = Half life in rat at 2.1 umol/kg, po; format: ADME, organism-based; conditions: in vivo; procedure, shortened: as §2
[20] = Cmax in rat at 2.1 umol/kg, po; format: ADME, organism-based; design: dose 2.1 umol/kg, route oral; conditions: in vivo; procedure, shortened: as §2
[21] = Volume of distribution at steady state in rat at 2.1 umol/kg, iv; format: ADME, organism-based; conditions: in vivo, read-out: Vdss; procedure, shortened: as §2
Rattus norvegicus [22] = assay: AUC total in rat at 2.1 umol/kg, po; format: ADME, organism-based, Plasma; conditions: in vivo; procedure, shortened: as §2
Rattus norvegicus [23] = assay: Oral bioavailability in rat at 2.1 umol/kg; format: ADME, organism-based; conditions: in vivo; procedure, shortened: as §2

Sequence of 3',5'-cyclic-AMP phosphodiesterase 4A (P27815 whole entry): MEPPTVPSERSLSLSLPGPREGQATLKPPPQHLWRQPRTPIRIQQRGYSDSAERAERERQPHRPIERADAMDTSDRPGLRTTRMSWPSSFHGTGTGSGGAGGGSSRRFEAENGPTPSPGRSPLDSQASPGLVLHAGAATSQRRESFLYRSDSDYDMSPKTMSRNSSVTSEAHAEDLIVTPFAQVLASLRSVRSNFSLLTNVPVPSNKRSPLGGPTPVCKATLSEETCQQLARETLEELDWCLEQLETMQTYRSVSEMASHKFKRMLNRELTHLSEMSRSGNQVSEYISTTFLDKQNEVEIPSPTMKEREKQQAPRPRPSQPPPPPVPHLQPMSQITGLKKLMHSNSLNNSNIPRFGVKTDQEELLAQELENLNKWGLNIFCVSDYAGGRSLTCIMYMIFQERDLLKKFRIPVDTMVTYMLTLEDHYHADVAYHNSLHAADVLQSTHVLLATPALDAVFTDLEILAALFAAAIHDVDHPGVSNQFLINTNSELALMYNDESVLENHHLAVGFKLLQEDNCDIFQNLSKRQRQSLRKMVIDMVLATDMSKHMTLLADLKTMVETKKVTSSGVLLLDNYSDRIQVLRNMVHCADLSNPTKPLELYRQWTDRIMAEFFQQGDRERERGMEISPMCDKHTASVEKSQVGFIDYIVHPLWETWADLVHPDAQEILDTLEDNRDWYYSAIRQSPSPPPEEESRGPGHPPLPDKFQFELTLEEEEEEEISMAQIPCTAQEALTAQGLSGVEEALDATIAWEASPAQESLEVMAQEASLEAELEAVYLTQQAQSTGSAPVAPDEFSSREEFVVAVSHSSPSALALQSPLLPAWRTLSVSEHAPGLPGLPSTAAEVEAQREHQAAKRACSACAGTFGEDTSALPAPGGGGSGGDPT
Sequence of 3',5'-cyclic-AMP phosphodiesterase 4D (Q08499 whole entry): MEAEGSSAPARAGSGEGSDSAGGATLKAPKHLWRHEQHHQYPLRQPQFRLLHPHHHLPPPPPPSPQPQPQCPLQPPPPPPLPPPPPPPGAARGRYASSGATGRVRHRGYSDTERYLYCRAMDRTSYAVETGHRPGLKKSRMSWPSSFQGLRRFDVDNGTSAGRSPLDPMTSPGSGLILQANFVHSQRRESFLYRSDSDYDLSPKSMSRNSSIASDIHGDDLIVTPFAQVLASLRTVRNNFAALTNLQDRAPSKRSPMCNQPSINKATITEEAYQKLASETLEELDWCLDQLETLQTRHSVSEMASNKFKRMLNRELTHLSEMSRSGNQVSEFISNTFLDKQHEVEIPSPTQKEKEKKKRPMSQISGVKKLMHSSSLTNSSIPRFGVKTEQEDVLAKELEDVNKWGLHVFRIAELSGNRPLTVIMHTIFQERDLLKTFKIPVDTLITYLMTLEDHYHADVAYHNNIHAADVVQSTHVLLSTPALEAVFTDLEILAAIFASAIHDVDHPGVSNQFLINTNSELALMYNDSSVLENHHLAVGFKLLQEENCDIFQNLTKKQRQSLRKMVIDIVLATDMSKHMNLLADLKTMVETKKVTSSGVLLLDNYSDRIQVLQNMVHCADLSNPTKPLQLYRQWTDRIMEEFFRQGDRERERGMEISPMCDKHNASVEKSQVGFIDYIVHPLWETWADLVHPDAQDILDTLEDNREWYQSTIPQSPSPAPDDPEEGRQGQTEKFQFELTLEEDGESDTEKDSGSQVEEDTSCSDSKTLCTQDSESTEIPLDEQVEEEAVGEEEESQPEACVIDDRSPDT
Sequence of 3',5'-cyclic-AMP phosphodiesterase 4B (Q07343 whole entry): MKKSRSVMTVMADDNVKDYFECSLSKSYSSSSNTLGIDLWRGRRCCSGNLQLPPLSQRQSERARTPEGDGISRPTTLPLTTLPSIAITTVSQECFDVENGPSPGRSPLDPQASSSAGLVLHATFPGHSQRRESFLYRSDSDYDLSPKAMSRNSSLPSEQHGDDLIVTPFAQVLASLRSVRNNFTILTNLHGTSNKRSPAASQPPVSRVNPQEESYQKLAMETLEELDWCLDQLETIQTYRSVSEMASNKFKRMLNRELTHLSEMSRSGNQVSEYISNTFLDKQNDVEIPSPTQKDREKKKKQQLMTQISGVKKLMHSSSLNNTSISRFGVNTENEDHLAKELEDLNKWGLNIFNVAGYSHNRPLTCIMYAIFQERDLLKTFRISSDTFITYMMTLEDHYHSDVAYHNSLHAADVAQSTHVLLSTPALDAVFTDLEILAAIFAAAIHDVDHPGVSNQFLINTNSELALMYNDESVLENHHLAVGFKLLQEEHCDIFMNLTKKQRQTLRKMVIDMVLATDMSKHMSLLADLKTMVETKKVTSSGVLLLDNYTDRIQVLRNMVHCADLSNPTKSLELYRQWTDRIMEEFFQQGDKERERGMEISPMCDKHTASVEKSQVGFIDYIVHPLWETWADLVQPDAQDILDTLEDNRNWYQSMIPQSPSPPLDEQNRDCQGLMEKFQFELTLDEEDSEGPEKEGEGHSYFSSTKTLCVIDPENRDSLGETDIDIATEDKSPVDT

Compound | IC50 [1] | IC50 (Phosphodiesterase 4) | solubility thermodynamic [2] | IC50 [3] | IC50 [4] | Therm_solubility [2] | other results
CSc1cccc(-c2nc([C@H]3CC[C@H](C(=O)O)CC3)cc3cccnc23)c1 | 6 nM | 19 nM | 1100 µg/mL (≈ 2910 µM) | 27 nM | 17 nM |  | 
N#Cc1cccc(-c2nc([C@H]3CC[C@H](C(=O)O)CC3)cc3cccnc23)c1 | 41 nM | 53 nM |  | 160 nM | 93 nM | 430 µg/mL | bioavailability [5]: 92%
COc1cccc(-c2nc([C@H]3CC[C@H](C(=O)O)CC3)cc3cccnc23)c1 | 64 nM | 151 nM |  | 242 nM | 156 nM | 150 µg/mL | 
O=C(O)c1ccc(-c2cc3cccnc3c(-c3ccc4nonc4c3)n2)cc1 |  | 67.6 nM | 2 µg/mL (≈ 5.43 µM) |  |  |  | clearance [6]: 2.34 mL/min/kg; Vd [7]: 0.37 L/kg; AUC [8]: 8.72 µM·h; bioavailability [9]: 8%; Tmax [10]: 3.5 h; t1/2 (Rattus norvegicus [11]): 12 h; Cmax [12]: 2.4 µM; Therm_solubility [13]: 0.04 µg/mL
O=C(O)[C@H]1CC[C@H](c2cc3cccnc3c(-c3cccc(F)c3)n2)CC1 [listing 1 of 2 here] | 32 nM | 126 nM |  | 123 nM | 34 nM | 920 µg/mL | Cmax [14]: 12.3 µM; ED50 (Mus musculus): 11.2 mg/kg; Tmax [15]: 1.5 h; Activity (Mustela putorius furo): Non-toxic; ED50 (Rattus norvegicus [16]): 1.2 mg/kg; AUC [17]: 59.3 µM·h; half-life [18]: 3.2 h
O=C(O)[C@H]1CC[C@H](c2cc3cccnc3c(-c3cccc(OC(F)(F)F)c3)n2)CC1 | 24 nM | 52 nM | 6 µg/mL (≈ 14.4 µM) | 107 nM | 43 nM |  | Cmax [14]: 10.5 µM; Tmax [15]: 1.75 h; Activity (Mustela putorius furo): Non-toxic; ED50 (Rattus norvegicus [16]): 2 mg/kg; AUC [17]: 49.7 µM·h; half-life [18]: 1.87 h
O=C([O-])[C@H]1CC[C@H](c2cc3cccnc3c(-c3cccc(F)c3)n2)CC1.[K+] |  |  |  |  |  |  | half-life [19]: 9 h; Cmax [20]: 4.6 µM; Vd [21]: 0.09 L/kg; AUC (Rattus norvegicus [22]): 4408 µM·min; F (Rattus norvegicus [23]): 52%
O=C(O)C1CCN(c2cc3cccnc3c(-c3cccc(OC(F)(F)F)c3)n2)CC1 | 30 nM |  | 1950 µg/mL (≈ 4670 µM) | 371 nM | 225 nM |  | 
O=C(O)[C@H]1CC[C@H](c2cc3cccnc3c(-c3cccc(F)c3)n2)CC1 [listing 2 of 2 here] |  |  |  |  |  |  | inhibition (Rattus norvegicus [16]): Dose-dependent effect
O=C(O)C1CCN(c2cc3cccnc3c(-c3cccc(Cl)c3)n2)CC1 | 30 nM | 541 nM | 140 µg/mL (≈ 381 µM) | 364 nM | 187 nM |  | 

From ChEMBL document CHEMBL2169833, “Solubility-driven optimization of phosphodiesterase-4 inhibitors leading to a clinical candidate” (J Med Chem, 2012)
